From ChEMBL document CHEMBL1132488, “On the bioactive conformation of NAN-190 (1) and MP3022 (2), 5-HT(1A) receptor antagonists” (J Med Chem, 1999)
pKi: −log10 of the molar value. Values belong to the molecule of their own block, whether it stands above or below them.

Tests used:
Rattus norvegicus [1] = species: Rattus norvegicus; test: Induction of behavioral syndrome(FBP: flat body posture) by the compound in reserpine pretreated rats at a dose of 32; FBP mean score; type: functional
Outline: (§1)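 Male Wistar rats (260–300 g) were given reserpine 1 mg/kg sc in saline 18 h before testing. Test compound was then given alone ip as a 1% Tween 80 suspension (2 mL/kg). FBP and FT were each scored 0–3 and summed (maximum 15). n=6 per group; mean ± SEM; Newman–Keuls test.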

Rattus norvegicus [2] = species: Rattus norvegicus; test: Induction of behavioral syndrome(FT: forepaw treading) by the compound in reserpine pretreated rats at a dose of 8; FT mean score; type: functional; outline: as §1
Rattus norvegicus [3] = species: Rattus norvegicus; test: Effect on 8-OH-DAPT- induced behavioral syndrome(FBP: flat body posture) by the compound in reserpine pretreated rats at a dose of 16; FBP mean score; type: functional
Outline: (§2)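 Reserpinized male Wistar rats (reserpine 1 mg/kg sc, 18 h before), groups of 6. Compound given ip in 1% Tween 80 60 min before 8-OH-DPAT 5 mg/kg sc. FBP/FT rated 0–3 at 3, 6, 9, 12 and 15 min after agonist, summed (max 15). Mean ± SEM; Newman–Keuls test; ED50 with range.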

Rattus norvegicus [4] = species: Rattus norvegicus; test: Effective dose of the required to inhibit symptoms produced by 8-OH-DPAT; type: functional; outline: as §2
Rattus norvegicus [5] = test: Induction of LLR(lower lip retraction) by the compound in rats at a dose of 32 mg/kg; type: functional
Outline: (§3)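 Male Wistar rats, groups of 6, given compound alone ip as 1% Tween 80 suspension. Lower incisor visibility scored 0/0.5/1 at 15, 30 and 45 min after dosing, summed (max 3 per rat). Mean ± SEM versus vehicle, Newman–Keuls test; ED50 with range.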

Rattus norvegicus [6] = species: Rattus norvegicus; test: Effect on 8-OH-DAPT- induced behavioral syndrome(FT: forepaw treading) by the compound in reserpine pretreated rats at a dose of 32; FT mean score; type: functional; outline: as §2
Rattus norvegicus [7] = test: Effect on 8-OH-DPAT-Induced LLR(lower lip retraction) in rats at a dose of 32 mg/kg; type: functional
Outline: (§4)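 Male Wistar rats, groups of 6. Compound given ip in 1% Tween 80 45 min before 8-OH-DPAT 1 mg/kg sc. Lower incisor visibility scored 0/0.5/1 at 15, 30 and 45 min after agonist, summed (max 3). Mean ± SEM; Newman–Keuls test; ED50 with range.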

Rattus norvegicus [8] = species: Rattus norvegicus; test: Dose Inducing behavioral syndrome(FT: forepaw treading) by the compound in reserpine pretreated rats; type: functional
Outline: (§5)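 Male Wistar rats (260–300 g), groups of 6, given reserpine 1 mg/kg sc 18 h before test. Compounds given ip as 1% Tween 80 suspension. FBP and FT rated 0–3 in 45-s sessions every 3 min, starting 3 min after dosing. Score summed over 5 periods (max 15 per symptom). Mean ± SEM; Newman–Keuls test.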

Rattus norvegicus [9] = species: Rattus norvegicus; test: Induction of behavioral syndrome(FT: forepaw treading) by the compound in reserpine pretreated rats at a dose of 32; FT mean score; type: functional; outline: as §1
Rattus norvegicus [10] = test: Induction of LLR(lower lip retraction) by the compound in rats at a dose of 16 mg/kg; type: functional; outline: as §3
Rattus norvegicus [11] = test: Induction of LLR(lower lip retraction) by the compound in rat at a dose of 8 mg/kg; LLR score; type: functional; outline: as §3
Rattus norvegicus [12] = species: Rattus norvegicus; test: Effect on 8-OH-DAPT- induced behavioral syndrome(FBP: flat body posture) by the compound in reserpine pretreated rats at a dose of 32; FBP mean score; type: functional; outline: as §2
Rattus norvegicus [13] = species: Rattus norvegicus; test: Dose Inducing behavioral syndrome(FBP: flat body posture) by the compound in reserpine pretreated rats; type: functional; outline: as §5
Rattus norvegicus [14] = species: Rattus norvegicus; test: Induction of behavioral syndrome(FT: forepaw treading) by the compound in reserpine pretreated rats at a dose of 16; FT mean score; type: functional; outline: as §1
Rattus norvegicus [15] = species: Rattus norvegicus; test: Induction of behavioral syndrome(FBP: flat body posture) by the compound in reserpine pretreated rats at a dose of 8; FBP mean score; type: functional; outline: as §1
Rattus norvegicus [16] = species: Rattus norvegicus; test: Effect on 8-OH-DAPT- induced behavioral syndrome(FBP: flat body posture) by the compound in reserpine pretreated rats at a dose of 8; FBP mean score; type: functional; outline: as §2
Rattus norvegicus [17] = species: Rattus norvegicus; test: Effect on 8-OH-DAPT- induced behavioral syndrome(FT: forepaw treading) by the compound in reserpine pretreated rats at a dose of 8; FT mean score; type: functional; outline: as §2
Rattus norvegicus [18] = test: Effect on 8-OH-DPAT-Induced LLR(lower lip retraction) in rats at a dose of 16 mg/kg; type: functional; outline: as §4
Rattus norvegicus [19] = test: Effect on 8-OH-DPAT-Induced LLR(lower lip retraction) in rats at a dose of 8 mg/kg; type: functional; outline: as §4
Rattus norvegicus [20] = species: Rattus norvegicus; test: Effect on 8-OH-DAPT- induced behavioral syndrome(FT: forepaw treading) by the compound in reserpine pretreated rats at a dose of 16; FT mean score; type: functional; outline: as §2
Rattus norvegicus [21] = species: Rattus norvegicus; test: Induction of behavioral syndrome(FBP: flat body posture) by the compound in reserpine pretreated rats at a dose of 16; FBP mean score; type: functional; outline: as §5
[22] = target: T1, 5-hydroxytryptamine receptor 1A (Rattus norvegicus, UniProt P19327); test: Ability to displace [3H]8-OH-DPAT from 5-hydroxytryptamine 1A receptor
T1 sequence (P19327 whole entry): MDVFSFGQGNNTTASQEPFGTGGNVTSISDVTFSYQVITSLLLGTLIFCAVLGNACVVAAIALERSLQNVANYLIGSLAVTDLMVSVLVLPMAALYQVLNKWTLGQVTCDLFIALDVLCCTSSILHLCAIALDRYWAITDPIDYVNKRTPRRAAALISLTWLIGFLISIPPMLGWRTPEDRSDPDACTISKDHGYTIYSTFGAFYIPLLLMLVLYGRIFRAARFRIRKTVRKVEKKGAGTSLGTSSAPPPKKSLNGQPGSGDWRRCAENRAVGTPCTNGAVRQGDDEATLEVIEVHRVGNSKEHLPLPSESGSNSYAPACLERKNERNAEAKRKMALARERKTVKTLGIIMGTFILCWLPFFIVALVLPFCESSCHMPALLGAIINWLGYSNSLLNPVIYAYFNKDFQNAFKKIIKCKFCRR
Outline: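 Rat hippocampal membranes, [3H]8-OH-DPAT radioligand. Ki from at least three competition experiments, each with 10–14 drug concentrations run in triplicate. Ki calculated with the Cheng–Prusoff equation.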

pKi [22]: 7.47
Structure (SMILES): O=C1c2ccccc2C(=O)N1C1CCC(N2CCc3ccccc3C2)CC1 (stereo not drawn)
FBP mean score (Rattus norvegicus [1]): 0.3
FT mean score (Rattus norvegicus [2]): 0.1
FBP mean score (Rattus norvegicus [3]): 10.3
ED50 (Rattus norvegicus [4]): > 32 mg/kg
LLR score (Rattus norvegicus [5]): 0.3
FT mean score (Rattus norvegicus [6]): 4.3
LLR score (Rattus norvegicus [7]): 2.3
ED50 (Rattus norvegicus [8]): 13.5 mg/kg
FT mean score (Rattus norvegicus [9]): 0.1
LLR score (Rattus norvegicus [10]): 0.2
LLR score (Rattus norvegicus [11]): 0.1
FBP mean score (Rattus norvegicus [12]): 11.8
ED50 (Rattus norvegicus [13]): > 32 mg/kg
FT mean score (Rattus norvegicus [14]): 0.1
FBP mean score (Rattus norvegicus [15]): 0.3
FBP mean score (Rattus norvegicus [16]): 11
FT mean score (Rattus norvegicus [17]): 7.5
LLR score (Rattus norvegicus [18]): 2.5
LLR score (Rattus norvegicus [19]): 2.3
FT mean score (Rattus norvegicus [20]): 5.7
FBP mean score (Rattus norvegicus [21]): 0.5

pKi [22]: 6.45
Structure (SMILES): O=C1c2ccccc2C(=O)N1CCCCN1CCc2ccccc2C1
